# Published values collected from several papers.
# Target: Dual specificity mitogen-activated protein kinase kinase 1 (MAP2K1, Homo sapiens, UniProt Q02750)
SMILES,observed,method,concentration,remaining binding [%]
Cc1ccc(NC(=O)c2ccc(CN3CCN(C)CC3)cc2)cc1Nc1nccc(-c2cccnc2)n1,cell-free assay,competition with immobilised ligand,10 µM,94
C[C@@H]1CN(c2ccc3ncc(-c4ccc5[nH]nc(C6CC6)c5c4)n3n2)C[C@H](C)O1,binding,competition with immobilised ligand,0.5 µM,100
CC(C)(C)c1ccc(-c2nc(CBr)nn2-c2cccc(O)c2)cc1,cell-free assay,competition with immobilised ligand,10 µM,83
CN(C)c1ncnc(-c2ccc3nc(Nc4cc(CN5CCN(C(=O)CC(F)(F)F)CC5)ccn4)[nH]c3c2)c1Cl,cell-free assay,competition with immobilised ligand,1 µM,78
Cc1nc(Nc2ncc(C(=O)Nc3c(C)cccc3Cl)s2)cc(N2CCN(CCO)CC2)n1,cell-free assay,competition with immobilised ligand,0.1 µM,89
C[C@@H](c1ccc(-n2cnc3c(N)ncnc32)cc1)N1CCc2nn(C)c(Cc3ccccc3)c2C1=O,binding,competition with immobilised ligand,0.1 µM,89
CC1=C(C#N)C(c2ccc3c(c2)c(NC(=O)c2ccccc2C)nn3C)C(C#N)=C(C)N1,cell-free assay,competition with immobilised ligand,1 µM,87
FC(F)(F)Oc1cccc(-c2cnc3ccc(-c4ccncc4)nn23)c1,cell-free assay,competition with immobilised ligand,5 µM,70
Cc1c(-c2ccccc2)oc2c(C(=O)OCCN3CCCCC3)cccc2c1=O,cell-free assay,competition with immobilised ligand,10 µM,95
c1cnn2ncc(-c3ccnc(N4CCC45COC5)n3)c2c1,binding,competition with immobilised ligand,1 µM,69
O=C(NCC1CCOCC1)c1n[nH]cc1NC(=O)c1c(F)cccc1F,binding,competition with immobilised ligand,1 µM,100
COc1ccc2cc(OCC3(C(=O)O)CN(C(=O)c4ccc(F)cc4)C3)ccc2c1,cell-free assay,competition with immobilised ligand,1 µM,100
CN(c1nccc(-c2cnn3ncccc23)n1)C1CC1,binding,,1 µM,100
Cc1noc([C@H]2C[C@@H](c3ccc(C(F)(F)F)cc3)CN(C(=O)N3CCS(=O)(=O)C3)C2)n1,cell-free assay,competition with immobilised ligand,1 µM,100
Cc1cnc(Nc2ccc(C(=O)N3CCC(N4CCCC4)CC3)cc2)nc1-c1cc2ccccc2s1,binding,competition with immobilised ligand,1 µM,25
C[C@@H]1CCN(c2nccc(-c3cnn4ncccc34)n2)C1,binding,competition with immobilised ligand,1 µM,75
C[C@H](c1cccc(C#N)c1)n1cc(Cl)cc(C(N)=O)c1=N,cell-free assay,competition with immobilised ligand,1 µM,75
CS(=O)(=O)CCNCc1ccc(-c2ccc3ncnc(Nc4ccc(OCc5cccc(F)c5)c(Cl)c4)c3c2)o1,cell-free assay,competition with immobilised ligand,0.1 µM,95
CN(C)c1ncc(F)c(-c2cnn3ncccc23)n1,binding,competition with immobilised ligand,1 µM,78
COc1ccc2c(c1)O[C@@H](c1ccc(OC)c(OC)c1)C[C@H]2NC(=O)C1(c2ccc3c(c2)OC(F)(F)O3)CC1,cell-free assay,competition with immobilised ligand,1 µM,86
COc1cc2ncnc(Nc3ccc(F)c(Cl)c3)c2cc1OCCCN1CCOCC1,cell-free assay,competition with immobilised ligand,0.1 µM,100
C[C@H](c1ccc(F)cc1)N(Cc1cccc(C(=O)O)c1)C(=O)c1cnc2ccccc2c1,cell-free assay,competition with immobilised ligand,1 µM,100
CN1CC[C@H](c2c(O)cc(O)c3c(=O)cc(-c4ccccc4Cl)oc23)[C@H](O)C1,cell-free assay,competition with immobilised ligand,10 µM,92
c1cncc(-c2cccc(Nc3nccc(NC4CCCCC4)n3)c2)c1,binding,competition with immobilised ligand,10 µM,79
O=C(c1ccc(Nc2nccc(-c3cc4ccccc4s3)n2)cc1)N1CCC(N2CCCC2)CC1,binding,competition with immobilised ligand,1 µM,54
Cc1nc(Cc2cccc(C(F)(F)F)c2)sc1-c1ccc(C(N)=O)nc1,cell-free assay,competition with immobilised ligand,1 µM,100
CNC(=O)c1cc(Oc2ccc(NC(=O)Nc3ccc(Cl)c(C(F)(F)F)c3)cc2)ccn1,cell-free assay,competition with immobilised ligand,10 µM,99
CNC(=O)[C@@H]1CC[C@@H](n2c(-c3ccc4cnccc4c3)nc3ccc(C(=O)NCc4cccc(C(N)=O)c4)cc32)C1,binding,competition with immobilised ligand,1 µM,100
O=C(NCCCN1CCOCC1)c1ccc(Nc2ncc(Cl)c(-c3ccc(Cl)s3)n2)cc1,binding,competition with immobilised ligand,1 µM,63
N[C@@H]1CCN(c2nccc(-c3cnn4ncccc34)n2)C1,binding,,1 µM,100
CCN(CC)Cc1cc(Nc2ccnc3cc(Cl)ccc23)ccc1O,cell-free assay,competition with immobilised ligand,0.1 µM,95
N#Cc1ccccc1CSc1nnc2c(n1)[nH]c1ccccc12,binding,competition with immobilised ligand,10 µM,95
